# PubChem BioAssay AID602221 (Southern Research Specialized Biocontainment Screening …, 2012)
# The source made the active and inactive calls.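 Rule for the calls: active = inhibition of 30% or more at any tested concentration; inactive = the rest.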
# Molecular target: Aspartyl aminopeptidase (Homo sapiens) (UniProt Q9ULA0)
# Assay: inhibition of human DNPEP peptide cleavage – biochemical, QFRET fluorogenic substrate, set 2, counter-screen for PfM18AAP inhibitor project, dose response (AID 602221)
# Settings: recombinant hM18AAP, H-Glu-NHMec fluorogenic cleavage
# How it was run: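 Assay system: purified recombinant human M18 aspartyl aminopeptidase (hM18AAP) / Amount: hM18AAP at 5 µg/mL final / Buffer or medium: Tris pH 7.5 with CoCl2 and 2% DMSO / Also added: H-Glu-NHMec substrate, 0.1 mM / Incubation: 90 min reaction, room temperature / Detection: fluorescence, ex 370/em 460 nm / Benchmarks: no-enzyme background wells as reference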
row,Structure (SMILES),IC50 [µM]
1,Oc1ccc(CCNc2c3ccccc3nc3ccccc23)cc1O,0.95
2,Oc1ccc(CCNc2ccnc3ccccc23)cc1O,7.26
3,CCc1ccc(NC(=O)Cc2nc(-c3ccc(O)c(O)c3)cs2)cc1,6.04
4,Oc1ccc(-c2csc(Nc3ncccn3)n2)cc1O,2.25
5,CN1CCN(CCCc2ccc(O)c(O)c2)CC1,6.49

# Other lines, results leading:
row,IC50 [µM],Structure (SMILES)
1,29.3,CN1CCN(CCc2ccc(O)c(O)c2)CC1
2,3.7,CN1CCN(c2nc(-c3ccc(O)c(O)c3)cs2)CC1
3,4.78,Oc1ccc(-c2csc(NC3CCCC3)n2)cc1O

# Same assay, conditions: recombinant hM18AAP, H-Glu-NHMec fluorogenic cleavage; at 100 µM (top of the series)
row,inhibition,Structure (SMILES)
1,inactive,COc1ccc(CCCN2CCN(C)CC2)cc1OC
2,inactive,COc1ccc(CCNC(c2ccccc2)c2ccccc2)cc1OC
